Measured values collected from several papers.
Each line is one published result; the experiments were not run side by side.

`CO[C@H]1/C=C/O[C@@]2(C)Oc3c(C)c(O)c4c(O)c(c(/C=N/N5CCN(C)CC5)c(O)c4c3C2=O)NC(=O)/C(C)=C\C=C\[C@H](C)[C@H](O)[C@@H](C)[C@@H](O)[C@@H](C)[C@H](OC(C)=O)[C@@H]1C` has an MIC of under 0.78 µM (Mycobacteroides chelonae; microbial growth; 72 h).
`COC(=O)c1cc(-c2cccc(NC(=O)Nc3cccc(C#N)c3)c2)on1` has an MIC of over 64 µg/mL (Mycobacteroides chelonae; microbial growth; broth dilution; ATCC35752; 48 h).
With `O=C(O)c1ccc(/C=C/c2nc3ccccc3c(=O)n2-c2cccc(O)c2)cc1` the MIC was 64 µg/mL (Enterococcus faecium; microbial growth; broth dilution; NCTC7171).
The IC50 of `O=C(NOC[C@H](O)CO)c1ccc(F)c(F)c1Nc1ccc(I)cc1F` is reported as over 10000 nM (MB002; cell growth or viability; 7 days).
The MIC of `COc1ccc(/C=C/c2nc3ccccc3c(=O)n2-c2cccc(O)c2)cc1` is reported as 64 µg/mL (Enterococcus faecium; microbial growth; broth dilution; NCTC7171).
`COC(=O)c1cc(-c2cccc(NC(=O)Nc3cccc(F)c3)c2)on1` gave an MIC of over 64 µg/mL (Mycobacteroides chelonae; microbial growth; broth dilution; ATCC35752; 48 h).
The EC50 of `O=C(O)c1cc(Cl)ccc1-c1ccc(Cl)cc1C(=O)Nc1ccc2c(c1)Cc1ccccc1-2` is reported as 28500 nM (Trypanosoma brucei; parasite growth; resazurin; 72 h).
The MIC of `COC(=O)c1cc(-c2cccc(NC(=S)Nc3ccc(OC)cc3)c2)on1` is reported as over 64 µg/mL (Mycobacteroides chelonae; microbial growth; broth dilution; ATCC35752; 48 h).
For `O=C1[O][Pt]2([NH][C@@H]3CCCC[C@H]3[NH]2)[O]C1=O`, the IC50 was 2330 nM (HD-MB03; cell growth or viability; 7 days).
With `C#Cc1ccc(/C=C/c2nc3ccccc3c(=O)n2-c2cccc(O)c2)cc1` the MIC was 32 µg/mL (Enterococcus faecium; microbial growth; broth dilution; NCTC7171).
With `COC(=O)c1cc(-c2cccc(NC(=S)NC3CCCCC3)c2)on1` the MIC was over 64 µg/mL (Mycobacteroides chelonae; microbial growth; broth dilution; ATCC35752; 48 h).
The IC50 of `COc1cc(C(=O)NC2CCN(C)CC2)c(F)cc1Nc1ncc2c(n1)N(C1CCCC1)CC(F)(F)C(=O)N2C` is reported as 13.6 nM (MB002; cell growth or viability; 7 days).
